Results as given in ChEMBL document CHEMBL1132295, “Novel euglycemic and hypolipidemic agents. 4. Pyridyl- and quinolinyl-containing thiazolidinediones” (1999).

How the values were obtained:
Mus musculus [1] = test: Compound was administered at a dose of 30 mg/kg/day to evaluate the percentage reduction in plasma triglyceride (TG) after 6 days of treatment in db/db mice via oral gavage; Not significant.; format: functional, organism-based
Procedure, shortened: (§1)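 Male C57BL/KsJ-db/db mice, 8 weeks old, 4–6 per group, given compound orally once daily for 6 days; vehicle controls received 0.5% CMC (10 mL/kg); rosiglitazone 30 mg/kg as standard. On the last day, retro-orbital blood was taken 1 h post-dose. Plasma glucose and triglyceride were measured by kits. % reduction = [1 − (TT/OT)/(TC/OC)] × 100, using day-0 and control values; mean ± SE, ANOVA, P<0.05.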

Mus musculus [2] = test: Percentage reduction in plasma glucose after 6 days p.o. dosing at 30 mg/kg in db/db mice.; format: functional; settings: route oral; procedure, shortened: as §1
Mus musculus [3] = test: Compound was administered at a dose of 30 mg/kg/day to evaluate the percentage reduction in plasma triglyceride (TG) after 6 days of treatment in db/db mice via oral gavage.; format: functional; procedure, shortened: as §1
Mus musculus [4] = test: Compound was administered at a dose of 1 mg/kg/day to evaluate the percentage reduction in plasma glucose(PG) after 14 days of treatment in ob/ob mice via oral gavage.
Mus musculus [5] = test: Compound was administered at a dose of 3 mg/kg/day to evaluate the percentage reduction in plasma glucose(PG) after 14 days of treatment in db/db mice via oral gavage.
Mus musculus [6] = test: Compound was administered at a dose of 3 mg/kg/day to evaluate the percentage reduction in plasma glucose(PG) after 14 days of treatment in ob/ob mice via oral gavage.
Mus musculus [7] = test: Compound was administered at a dose of 10 mg/kg/day to evaluate the percentage reduction in plasma glucose(PG) after 14 days of treatment in db/db mice via oral gavage.
Mus musculus [8] = test: Compound was administered at a dose of 10 mg/kg/day to evaluate the percentage reduction in plasma glucose(PG) after 14 days of treatment in ob/ob mice via oral gavage.
Mus musculus [9] = test: Compound was administered at a dose of 30 mg/kg/day to evaluate the percentage reduction in plasma glucose(PG) after 14 days of treatment in ob/ob mice via oral gavage.
Mus musculus [10] = test: Compound was administered at a dose of 1 mg/kg/day to evaluate the percentage reduction in plasma triglyceride (TG) after 14 days of treatment in ob/ob mice via oral gavage.
Mus musculus [11] = test: Compound was administered at a dose of 3 mg/kg/day to evaluate the percentage reduction in plasma triglyceride (TG) after 14 days of treatment in ob/ob mice via oral gavage.
Mus musculus [12] = test: Compound was administered at a dose of 10 mg/kg/day to evaluate the percentage reduction in plasma triglyceride (TG) after 14 days of treatment in db/db mice via oral gavage.
Mus musculus [13] = test: Compound was administered at a dose of 10 mg/kg/day to evaluate the percentage reduction in plasma triglyceride (TG) after 14 days of treatment in ob/ob mice via oral gavage.
Mus musculus [14] = test: Compound was administered at a dose of 30 mg/kg/day to evaluate the percentage reduction in plasma triglyceride (TG) after 14 days of treatment in ob/ob mice via oral gavage.
Mus musculus [15] = test: Compound was administered at a dose of 3 mg/kg/day to evaluate the percentage reduction in plasma triglyceride (TG) after 14 days of treatment in db/db mice via oral gavage.
Mus musculus [16] = test: Compound was administered at a dose of 100 mg/kg/day to evaluate the percentage reduction in plasma glucose(PG) after 6 days of treatment in db/db mice via oral gavage.; format: functional; procedure, shortened: as §1
Mus musculus [17] = test: Compound was administered at a dose of 100 mg/kg/day to evaluate the percentage reduction in plasma triglyceride (TG) after 6 days of treatment in db/db mice via oral gavage.; format: functional; procedure, shortened: as §1
Mus musculus [18] = test: Compound was administered at a dose of 100 mg/kg/day to evaluate the percentage reduction in plasma glucose(PG) after 6 days of treatment in db/db mice via oral gavage; Not significant.; format: functional, organism-based; procedure, shortened: as §1
Mus musculus [19] = test: Compound was administered at a dose of 20 mg/kg/day to evaluate the percentage reduction in plasma glucose(PG) after 14 days of treatment in db/db mice via oral gavage.
Mus musculus [20] = test: Compound was administered at a dose of 20 mg/kg/day to evaluate the percentage reduction in plasma triglyceride (TG) after 14 days of treatment in db/db mice via oral gavage.
Mus musculus [21] = test: Compound was administered at a dose of 100 mg/kg/day to evaluate the percentage reduction in plasma triglyceride (TG) after 6 days of treatment in db/db mice via oral gavage; Not significant.; format: functional, organism-based; procedure, shortened: as §1

SMILES: O=C1NC(=O)C(Cc2ccc(OC[C@@H]3CCCN3c3ccc4ccccc4n3)cc2)S1 (stereo partly drawn) [listing 1 of 2 here]
- Reduction (Mus musculus [1]): Not significant

SMILES: Cl.O=C1NC(=O)/C(=C/c2ccc(OC[C@@H]3CCCN3c3ccccn3)cc2)S1
- Reduction (Mus musculus [2]): 70.8%
- Reduction (Mus musculus [3]): 31.7%
- Reduction (Mus musculus [4]): 18.8%
- Reduction (Mus musculus [5]): 53.8%
- Reduction (Mus musculus [6]): 50.2%
- Reduction (Mus musculus [7]): 61%
- Reduction (Mus musculus [8]): 42.4%
- Reduction (Mus musculus [9]): 37.2%
- Reduction (Mus musculus [10]): 46.6%
- Reduction (Mus musculus [11]): 39.33%
- Reduction (Mus musculus [12]): 43.8%
- Reduction (Mus musculus [13]): 35%
- Reduction (Mus musculus [14]): 53%

SMILES: Cl.O=C1NC(=O)C(Cc2ccc(OC[C@@H]3CCCN3c3ccccn3)cc2)S1 (stereo partly drawn)
- Reduction (Mus musculus [2]): 50.5%
- Reduction (Mus musculus [3]): 50.5%

SMILES: O=C1[N-]C(=O)C(Cc2ccc(OC[C@@H]3CCCN3c3ccccn3)cc2)S1.[Na+] (stereo partly drawn)
- Reduction (Mus musculus [2]): 65.5%

SMILES: O=C(O)/C=C\C(=O)O.O=C1NC(=O)/C(=C/c2ccc(OC[C@@H]3CCCN3c3ccccn3)cc2)S1
- Reduction (Mus musculus [2]): 63.6%
- Reduction (Mus musculus [3]): 66.4%
- Reduction (Mus musculus [4]): 52.4%
- Reduction (Mus musculus [5]): 12.75%
- Reduction (Mus musculus [6]): 40.25%
- Reduction (Mus musculus [7]): 49.6%
- Reduction (Mus musculus [8]): 69.25%
- Reduction (Mus musculus [9]): 73%
- Reduction (Mus musculus [10]): 65.75%
- Reduction (Mus musculus [11]): 59%
- Reduction (Mus musculus [15]): 75%
- Reduction (Mus musculus [12]): 78.4%
- Reduction (Mus musculus [13]): 41.5%
- Reduction (Mus musculus [14]): 68.5%

SMILES: O=C1NC(=O)/C(=C/c2ccc(OC3CCN(c4ccccn4)CC3)cc2)S1
- Reduction (Mus musculus [16]): 38%
- Reduction (Mus musculus [17]): 40.25%

SMILES: CN(CCOc1ccc(CC2SC(=O)NC2=O)cc1)c1ccccn1 (stereo in doubt; form 1) [ROSIGLITAZONE]
- Reduction (Mus musculus [2]; 30 mg/kg): 64.6%
- Reduction (Mus musculus [3]): 41%
- Reduction (Mus musculus [5]): 41.6%
- Reduction (Mus musculus [7]): 47.25%
- Reduction (Mus musculus [15]): 47%
- Reduction (Mus musculus [12]): 35.25%

SMILES: CN(CCOc1ccc(CC2SC(=O)NC2=O)cc1)c1ccccn1 (stereo in doubt; form 2) [ROSIGLITAZONE]
- Reduction (Mus musculus [2]; 30 mg/kg): 35%
- Reduction (Mus musculus [3]): 40.21%

SMILES: O=C1NC(=O)C(Cc2ccc(OCC3CN(c4ccccn4)CCO3)cc2)S1 (stereo not drawn) [listing 1 of 2 here]
- Reduction (Mus musculus [2]): 57.5%

SMILES: O=C1[N-]C(=O)C(Cc2ccc(OC[C@@H]3CCCN3c3ccc4ccccc4n3)cc2)S1.[Na+] (stereo partly drawn)
- Reduction (Mus musculus [2]): 61.5%
- Reduction (Mus musculus [3]): 24.75%

SMILES: O=C1NC(=O)C(Cc2ccc(OC[C@@H]3CCCN3c3ccc4ccccc4n3)cc2)S1 (stereo partly drawn) [listing 2 of 2 here]
- Reduction (Mus musculus [2]): 72.25%
- Reduction (Mus musculus [3]): 49%

SMILES: O=C1NC(=O)C(Cc2ccc(OC[C@@H]3CCCN3c3ccccn3)cc2)S1 (stereo partly drawn)
- Reduction (Mus musculus [2]): 52.25%
- Reduction (Mus musculus [3]): 65.5%

SMILES: O=C1NC(=O)/C(=C/c2ccc(OCC3CCN(c4ccccn4)CC3)cc2)S1
- Reduction (Mus musculus [18]): Not significant
- Reduction (Mus musculus [17]): 27.33%

SMILES: O=C1NC(=O)C(Cc2ccc(OCC3CN(c4ccccn4)CCO3)cc2)S1 (stereo not drawn) [listing 2 of 2 here]
- Reduction (Mus musculus [1]): Not significant

SMILES: O=C1NC(=O)/C(=C/c2ccc(OCC3CN(c4ccccn4)CCO3)cc2)S1 (stereo not drawn) [listing 1 of 2 here]
- Reduction (Mus musculus [16]): 55.25%
- Reduction (Mus musculus [17]): 52.5%

SMILES: O=C1NC(=O)/C(=C/c2ccc(OCC3CN(c4ccccn4)CCO3)cc2)S1 (stereo not drawn) [listing 2 of 2 here]
- Reduction (Mus musculus [1]): Not significant

SMILES: Cc1cc(N2CCC[C@H]2COc2ccc(CC3SC(=O)NC3=O)cc2)nc2ccccc12 (stereo partly drawn)
- Reduction (Mus musculus [2]): 40.5%
- Reduction (Mus musculus [3]): 66.25%

SMILES: Cl.O=C1NC(=O)C(Cc2ccc(OC[C@@H]3CCCN3c3ccc4ccccc4n3)cc2)S1 (stereo partly drawn)
- Reduction (Mus musculus [2]): 15.75%

SMILES: O=C1[N-]C(=O)C(Cc2ccc(OCC3CN(c4ccccn4)CCO3)cc2)S1.[Na+] (stereo not drawn)
- Reduction (Mus musculus [2]): 63.5%
- Reduction (Mus musculus [3]): 56.75%
- Reduction (Mus musculus [4]): 30%
- Reduction (Mus musculus [5]): 34.67%
- Reduction (Mus musculus [6]): 35.6%
- Reduction (Mus musculus [7]): 66%
- Reduction (Mus musculus [8]): 39.8%
- Reduction (Mus musculus [15]): 39.25%
- Reduction (Mus musculus [12]): 39%

SMILES: CN(CCOc1ccc(/C=C2\SC(=O)NC2=O)cc1)c1ccccn1
- Reduction (Mus musculus [16]): 55.5%
- Reduction (Mus musculus [17]): 35%

SMILES: O=C1NC(=O)/C(=C\c2ccc(OC[C@@H]3CCCN3c3ccccn3)cc2)S1
- Reduction (Mus musculus [16]): 57%
- Reduction (Mus musculus [17]): 77.75%

SMILES: O=C1[N-]C(=O)/C(=C/c2ccc(OC[C@@H]3CCCN3c3ccccn3)cc2)S1.[Na+]
- Reduction (Mus musculus [2]): 56.5%
- Reduction (Mus musculus [3]): 56%

SMILES: Cc1cc(N2CCC[C@H]2COc2ccc(CC3SC(=O)[N-]C3=O)cc2)nc2ccccc12.[Na+] (stereo partly drawn)
- Reduction (Mus musculus [2]): 30.25%
- Reduction (Mus musculus [3]): 58.5%

SMILES: O=C(O)/C=C\C(=O)O.O=C1NC(=O)C(Cc2ccc(OC[C@@H]3CCCN3c3ccccn3)cc2)S1 (stereo partly drawn)
- Reduction (Mus musculus [2]): 62.5%
- Reduction (Mus musculus [3]): 44.75%
- Reduction (Mus musculus [5]): 8.5%
- Reduction (Mus musculus [19]): 41.25%
- Reduction (Mus musculus [15]): 41.5%
- Reduction (Mus musculus [20]): 34.5%

SMILES: O=C1NC(=O)/C(=C/c2ccc(OCCN3CCN(c4ccccn4)CC3)cc2)S1
- Reduction (Mus musculus [16]): 35.75%
- Reduction (Mus musculus [17]): 69.75%

SMILES: Cc1cc(N2CCC[C@H]2COc2ccc(CC3SC(=O)NC3=O)cc2)nc2ccccc12.O=C(O)/C=C\C(=O)O (stereo partly drawn)
- Reduction (Mus musculus [3]): 53%

SMILES: O=C1NC(=O)/C(=C/c2ccc(OC[C@@H]3CCCN3c3ccc4ccccc4n3)cc2)S1
- Reduction (Mus musculus [16]): 63.75%
- Reduction (Mus musculus [21]): Not significant

SMILES: Cl.O=C1NC(=O)/C(=C/c2ccc(OCC3CN(c4ccccn4)CCO3)cc2)S1 (stereo not drawn)
- Reduction (Mus musculus [2]): 35.5%

SMILES: Cc1cc(N2CCC[C@H]2COc2ccc(CC3SC(=O)NC3=O)cc2)nc2ccccc12.Cl (stereo partly drawn)
- Reduction (Mus musculus [2]): 25.25%
- Reduction (Mus musculus [3]): 42%
